The subject of one assay is Bacillus anthracis. The assay is described as follows: Antibacterial activity against Bacillus anthracis Sterne. The assay is classed as functional.
Assay [1] addresses T1, NH(3)-dependent NAD(+) synthetase (Bacillus anthracis, UniProt Q81RP3).
T1 sequence (Q81RP3 whole entry): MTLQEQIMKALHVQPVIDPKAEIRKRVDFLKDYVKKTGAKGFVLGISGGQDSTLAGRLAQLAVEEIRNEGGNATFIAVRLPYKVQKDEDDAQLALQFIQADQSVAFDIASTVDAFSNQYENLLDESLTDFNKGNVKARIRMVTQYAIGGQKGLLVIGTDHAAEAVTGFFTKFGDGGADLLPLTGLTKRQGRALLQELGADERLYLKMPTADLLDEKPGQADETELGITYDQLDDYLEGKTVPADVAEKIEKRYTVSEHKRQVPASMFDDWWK
Description: Inhibition of Bacillus anthracis NAD synthetase. A digest of the protocol: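 Purified B. anthracis NADs (6 μg/ml) in 60 mM HEPPS pH 8.5 with 0.5 mM NH4Cl, 20 mM KCl, 10 mM MgCl2, 0.1 mM NaAD, 2.5% DMSO and 0.3% BOG. Started with 0.2 mM ATP, quenched with guanidine-HCl after 10 min. Compounds tested 600 to 0.6 μM in doubling dilutions. NAD measured by reverse-phase HPLC peak height. IC50 is the average of duplicate runs.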

Each structure is given as a SMILES string. Converted amounts (≈) assume the structure as drawn.

As a reminder, the MIC is the lowest concentration found to suppress growth. Read a high MIC as weaker potency. The compound `COc1ccc(CCNC(=O)NCc2cccc(CNC(=O)NCCc3ccc(OC)cc3)c2)cc1` returned a minimum inhibitory concentration (MIC) in the assay with Bacillus anthracis of over 204 µM.
As usually defined, the IC50 is the point on the concentration scale where inhibition reaches its midpoint. Lower therefore signals higher potency. On to `COc1ccc(Br)c(-c2nnc(-c3ccccc3NC(=O)NC(=O)c3ccccc3Cl)o2)c1`, for which the IC50 in assay [1] turned out to be 220 µM. Also, the MIC in the assay with Bacillus anthracis is over 240 µM.
In the same order, the values of `NC(=O)c1c(NC(=S)NC(=O)c2cccc([N+](=O)[O-])c2)sc2c1CCCC2` are 186 µM and over 240 µM.
As to `O=C(Cn1cc(/C=C/c2[nH]c(=O)[nH]c(=O)c2[N+](=O)[O-])c2ccccc21)Nc1ccc(F)cc1`, the MIC against Bacillus anthracis was over 223 µM.
In turn, `COc1ccc(NC(=O)Nc2cccc(NC(=O)Nc3ccc(OC)cc3)c2F)cc1` displayed an MIC against Bacillus anthracis of over 240 µM.
Same read-out and setting: under `O=C(Nc1ccccc1)Nc1ccc(NC(=O)c2ccc(NC(=O)Nc3ccccc3)cc2)cc1` stands over 240 µM; under `Cc1ccc(-c2nc3cc(Cl)ccc3o2)cc1CC(=O)c1cc([N+](=O)[O-])c(C)c([N+](=O)[O-])c1`, over 240 µM; under `O=C(Nc1cccc(Oc2ccc3c(c2)C(=O)N(c2ccccc2)C3=O)c1)c1cccc([N+](=O)[O-])c1`, over 240 µM.
On the same count and under the same terms, next, `O=C(CSc1nc(Nc2ccccc2)nc(N2CCOCC2)n1)Nc1ccc([N+](=O)[O-])cc1O`: 15 µM (≈ 7.25 µg/mL); `O=C1C=C(Nc2ccccc2C(=O)O)C(=O)C=C1Nc1ccccc1C(=O)O`: over 264 µM.
Still for that read-out and setting: next, `O=C(Nc1cccc(/N=C/c2cc([N+](=O)[O-])ccc2O)c1)c1cccc(Br)c1`: over 227 µM; `O=C(Nc1ccc(Cc2ccc(NC(=O)c3ccc4c(c3)OCO4)cc2)cc1)c1ccc2c(c1)OCO2`: over 240 µM; `O=C(Nc1ccc2oc(-c3cc(Br)ccc3Cl)nc2c1)c1cccc([N+](=O)[O-])c1`: over 240 µM.
Consider `NC(=O)c1ccc(/N=C/c2cc([N+](=O)[O-])ccc2Cl)cc1`, for which, in the assay with Bacillus anthracis, the MIC was over 329 µM.
The same measure, in the same setting: next, `NC(=O)c1ccc(NC(=O)c2ccc(Oc3ccc([N+](=O)[O-])cc3Cl)cc2)cc1`: over 240 µM.
The same measure, in the same setting: next, `N/C(=N\OC(=O)c1ccc(Cl)c(Cl)c1)c1cccc(CSc2ccccn2)c1`: over 240 µM.
Still for that read-out and setting: under `Cc1c(NC(=O)c2ccc(N3CCCC3)c([N+](=O)[O-])c2)cccc1-c1nc2ccccc2[nH]1` stands over 240 µM.
In the case of `O=C(CCC(=O)Nc1ccc(Nc2ccccc2)cc1)Nc1ccc(Nc2ccccc2)cc1`, in the assay on Bacillus anthracis, the MIC was over 222 µM.
Still for that read-out and setting: next, `Cc1ccc(C(=O)Nc2cccc(-c3nc4ccccc4[nH]3)c2)cc1`: over 240 µM; `COc1ccc(NC(=O)Nc2ccc(Oc3ncnc4cc(Cl)ccc34)nc2)cc1OC1CCCC1`: over 240 µM.
Same read-out and setting: next, `O=C(Nc1ccc([N+](=O)[O-])cc1)c1ccc(-c2nnc(-c3ccccc3)o2)cc1`: over 259 µM; `CCOC(=O)C1=C(Nc2cccc3ccccc23)S/C(=C\c2ccc([N+](=O)[O-])cc2)C1=O`: over 224 µM; `O=C(NC(=S)Nc1cc(-c2nc3ccccc3[nH]2)ccc1Cl)c1ccccc1[N+](=O)[O-]`: over 240 µM.
On to `Cc1cc(-c2nnc(CSc3nnc(NC(=O)c4ccc(F)c(Cl)c4)s3)o2)ccc1[N+](=O)[O-]`, for which the MIC against Bacillus anthracis was over 240 µM.
For the compound `O=C(Cn1nnc(N2CCOCC2)n1)N/N=C/c1ccc(-c2cccc([N+](=O)[O-])c2)o1`, the 50% inhibitory concentration (IC50) in assay [1] was found to be 109 µM. In addition, in the assay with Bacillus anthracis, the minimum inhibitory concentration (MIC) was over 240 µM.
For the compound `O=C(Nc1cccc(C(=O)Nc2cccc3ccccc23)c1)c1cccc([N+](=O)[O-])c1`, the MIC in the assay on Bacillus anthracis was over 240 µM.
On the same count and under the same terms, next, `O=[N+]([O-])c1ccc(-c2cnc(N/N=C/c3cccc([N+](=O)[O-])c3)nc2)cc1`: over 274 µM.
Still for that read-out and setting: under `O=C(Nc1ccc(/N=N/c2ccccc2)cc1)c1ccc([N+](=O)[O-])cc1` stands over 240 µM; under `COc1ccc(Oc2ccc([N+](=O)[O-])cc2C(=O)Nc2ccc(S(N)(=O)=O)cc2)cc1`, over 240 µM; under `Nc1c(C(=O)c2ccc([N+](=O)[O-])cc2)sc(Nc2ccccc2)c1-c1nc2ccccc2[nH]1`, over 240 µM.
With `O=C(Nc1ccc([N+](=O)[O-])cc1)Nc1ccc(S(=O)(=O)Nc2ccc(Cl)c(Cl)c2)cc1`, the minimal inhibitory concentration (MIC) with Bacillus anthracis turned out to be 1.9 µM (≈ 0.915 µg/mL).
The same measure, in the same setting: under `Cc1cc(C)c2oc(-c3cccc(NC(=O)/C=C/c4cccc([N+](=O)[O-])c4)c3)nc2c1` stands over 240 µM; under `COc1ccccc1NC(=O)COc1ccc(/C=C(/C#N)c2nc3ccccc3[nH]2)cc1`, over 240 µM.
Still for that read-out and setting: next, `COc1ccccc1NC(=O)NC(=O)c1ccc(-c2csnn2)cc1`: over 240 µM; `O=C(COC(=O)c1ccc(NC(=O)c2ccc([N+](=O)[O-])cc2)cc1)c1ccc(F)cc1`: over 237 µM; `COc1cccc(NC(=O)Nc2nnc(COc3ccc([N+](=O)[O-])cc3)s2)c1`: over 240 µM.
Still for that read-out and setting: next, `CCc1ccc(S(=O)(=O)Nc2c([N+](=O)[O-])ccc3ccccc23)cc1`: 3.8 µM (≈ 1.35 µg/mL).
In assay [1], `N#C/C(=C\c1ccccc1[N+](=O)[O-])C(=O)c1ccccc1` had an IC50 of 51 µM. Inhibition of growth with Bacillus anthracis (MIC) required 120 µM (≈ 33.4 µg/mL).
In the assay with Bacillus anthracis, `Cc1onc(-c2ccccc2)c1NC(=O)Nc1ccc(Oc2ncnc3cc(Cl)ccc23)nc1` returned an MIC of over 240 µM.
Consider `O=C(Nc1ccc(S(=O)(=O)Nc2ncccn2)cc1)Nc1ccc(Cl)c(Cl)c1`, for which the MIC in the assay on Bacillus anthracis amounted to 15 µM (≈ 6.57 µg/mL). That is a double-digit micromolar value.
Regarding `O=[N+]([O-])c1ccc(O)c(/C=N/c2cccc(O)c2)c1`, the MIC against Bacillus anthracis is over 387 µM.
On the same count and under the same terms, under `Nc1ncnc(Nc2ccc(Cl)cc2C(=O)c2ccccc2Cl)c1[N+](=O)[O-]` stands over 247 µM.
Still for that read-out and setting: under `O=C(Nc1cccc(/N=C/c2cc([N+](=O)[O-])ccc2O)c1)c1ccc(Cl)cc1Cl` stands over 232 µM.

These data come from ChEMBL document CHEMBL1153931.
